Results from ChEMBL document CHEMBL5303300, “EUbOPEN Chemogenomics Library - Multiplex” (2023).
Several values for one entry are separate records, joined by “and”; a condition that tells them apart may be missing. Equal entries are not always repeated.

Tested on: U2OS
Experiment: Multiplex assay against U2OS
Type: toxicity, cell-based
Conditions: human, number of replicates 2
Method in brief: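 Per cents of healthy-nucleus cells form the tubulin, mitochondrial-mass and membrane-permeability phenotype values. Live cells were stained at seeding with Hoechst33342, BioTracker Green Microtubule Cytoskeleton Dye, MitoTracker Red and Annexin V Alexa Fluor 680. After compound addition they were imaged on a CQ1 microscope at 37°C and 5% CO2, and CellPathfinder machine-learning gating split them into Hoechst high-intensity objects or normal cells, normal cells into healthy, pyknosed or fragmented nuclei, and pyknosed cells into mitotic or apoptotic.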

[1] = 12 h, 1 µM, compound concentration 1 uM
[2] = 12 h, 10 µM, compound concentration 10 uM
[3] = 24 h, 1 µM, compound concentration 1 uM
[4] = 24 h, 10 µM, compound concentration 10 uM
[5] = 48 h, 1 µM, compound concentration 1 uM
[6] = 48 h, 10 µM, compound concentration 10 uM

## NC(=O)c1ccc(-c2nc(-c3ccc4c(c3)OCCO4)c(-c3ccccn3)[nH]2)cc1
[1]
  Population Apoptotic (%): 40% and 85%
  Population Fragmented Nuclei (%): 1% and 4%
  Population Healthy Nuclei (%): 88% and 86%
  Population Hoechst High Intensity Objects (%): 1% and 0%
  Population Membrane Permeable-Phenotype (%): 4% and 1%
  Population Mitochondria Different-Phenotype (%): 0% and 1%
  Population Normal (%): 98% and 100%
  Population Pyknosed Nuclei (%): 9%
  Population Tubulin-Different-Phenotype (%): 53% and 86%
  Total Cell Count: 54 and 150
[2]
  Population Apoptotic (%): 46% and 33%
  Population Healthy Nuclei (%): 78% and 63%
  Population Hoechst High Intensity Objects (%): 0%
  Population Membrane Permeable-Phenotype (%): 4% and 0%
  Population Mitochondria Different-Phenotype (%): 3% and 0%
  Population Mitotic Cells (%): 53% and 66%
  Population Normal (%): 100%
  Population Pyknosed Nuclei (%): 14% and 8%
  Population Tubulin-Different-Phenotype (%): 62% and 39%
[3]
  Population Apoptotic (%): 54% and 64%
  Population Fragmented Nuclei (%): 2% and 1%
  Population Healthy Nuclei (%): 84% and 92%
  Population Hoechst High Intensity Objects (%): 0%
  Population Membrane Permeable-Phenotype (%): 1%
  Population Mitochondria Different-Phenotype (%): 0%
  Population Mitotic Cells (%): 45% and 35%
  Population Normal (%): 100%
  Population Pyknosed Nuclei (%): 13% and 6%
  Population Tubulin-Different-Phenotype (%): 56% and 92%
  Total Cell Count: 84 and 214
[4]
  Population Healthy Nuclei (%): 86% and 65%
  Population Hoechst High Intensity Objects (%): 0%
  Population Membrane Permeable-Phenotype (%): 3% and 0%
  Population Mitochondria Different-Phenotype (%): 4% and 3%
  Population Normal (%): 99% and 100%
  Population Pyknosed Nuclei (%): 9% and 2%
  Population Tubulin-Different-Phenotype (%): 59% and 48%
[5]
  Population Apoptotic (%): 52% and 74%
  Population Fragmented Nuclei (%): 6% and 3%
  Population Healthy Nuclei (%): 82% and 90%
  Population Hoechst High Intensity Objects (%): 0%
  Population Membrane Permeable-Phenotype (%): 0% and 1%
  Population Mitochondria Different-Phenotype (%): 0%
  Population Mitotic Cells (%): 47% and 25%
  Population Normal (%): 100%
  Population Pyknosed Nuclei (%): 10% and 6%
  Population Tubulin-Different-Phenotype (%): 62% and 95%
[6]
  Population Apoptotic (%): 77% and 78%
  Population Fragmented Nuclei (%): 21% and 7%
  Population Healthy Nuclei (%): 66% and 78%
  Population Hoechst High Intensity Objects (%): 0%
  Population Membrane Permeable-Phenotype (%): 8% and 3%
  Population Mitochondria Different-Phenotype (%): 4% and 2%
  Population Mitotic Cells (%): 22% and 21%
  Population Normal (%): 100%
  Population Pyknosed Nuclei (%): 12% and 14%
  Population Tubulin-Different-Phenotype (%): 61% and 67%

## CC(C)N1CCN(Cc2cnc(-c3cc(-c4cccc5[nH]ccc45)cc4[nH]ncc34)o2)CC1 [NEMIRALISIB]
[1]
  Population Apoptotic (%): 42% and 80%
  Population Fragmented Nuclei (%): 12% and 2%
  Population Healthy Nuclei (%): 70% and 85%
  Population Hoechst High Intensity Objects (%): 0%
  Population Membrane Permeable-Phenotype (%): 0% and 1%
  Population Mitochondria Different-Phenotype (%): 3% and 0%
  Population Mitotic Cells (%): 57% and 20%
  Population Normal (%): 100% and 99%
  Population Pyknosed Nuclei (%): 17% and 11%
  Population Tubulin-Different-Phenotype (%): 53% and 72%
[2]
  Population Apoptotic (%): 69% and 57%
  Population Fragmented Nuclei (%): 13%
  Population Healthy Nuclei (%): 62% and 65%
  Population Hoechst High Intensity Objects (%): 0%
  Population Membrane Permeable-Phenotype (%): 15% and 8%
  Population Mitotic Cells (%): 30% and 42%
  Population Normal (%): 100%
  Population Pyknosed Nuclei (%): 24% and 20%
  Population Tubulin-Different-Phenotype (%): 18% and 30%
[3]
  Population Apoptotic (%): 60% and 80%
  Population Fragmented Nuclei (%): 4% and 3%
  Population Healthy Nuclei (%): 72% and 87%
  Population Hoechst High Intensity Objects (%): 0%
  Population Membrane Permeable-Phenotype (%): 0% and 1%
  Population Mitochondria Different-Phenotype (%): 0% and 2%
  Population Mitotic Cells (%): 40% and 19%
  Population Normal (%): 100% and 99%
  Population Pyknosed Nuclei (%): 22% and 9%
  Population Tubulin-Different-Phenotype (%): 59% and 78%
[4]
  Population Apoptotic (%): 33% and 60%
  Population Fragmented Nuclei (%): 10%
  Population Healthy Nuclei (%): 52% and 55%
  Population Hoechst High Intensity Objects (%): 2% and 0%
  Population Membrane Permeable-Phenotype (%): 4% and 8%
  Population Mitochondria Different-Phenotype (%): 36% and 43%
  Population Mitotic Cells (%): 66% and 39%
  Population Normal (%): 97% and 99%
  Population Pyknosed Nuclei (%): 37% and 34%
  Population Tubulin-Different-Phenotype (%): 32% and 33%
[5]
  Population Apoptotic (%): 47% and 70%
  Population Fragmented Nuclei (%): 4% and 3%
  Population Healthy Nuclei (%): 74% and 88%
  Population Hoechst High Intensity Objects (%): 0%
  Population Membrane Permeable-Phenotype (%): 1% and 2%
  Population Mitochondria Different-Phenotype (%): 1% and 0%
  Population Mitotic Cells (%): 52% and 29%
  Population Normal (%): 100%
  Population Pyknosed Nuclei (%): 20% and 8%
  Population Tubulin-Different-Phenotype (%): 81% and 76%
[6]
  Population Apoptotic (%): 60% and 67%
  Population Fragmented Nuclei (%): 23% and 8%
  Population Healthy Nuclei (%): 25% and 55%
  Population Hoechst High Intensity Objects (%): 3% and 2%
  Population Membrane Permeable-Phenotype (%): 12% and 11%
  Population Mitochondria Different-Phenotype (%): 37% and 35%
  Population Mitotic Cells (%): 39% and 32%
  Population Normal (%): 96% and 97%
  Population Pyknosed Nuclei (%): 51% and 35%
  Population Tubulin-Different-Phenotype (%): 25% and 38%

## CC(=O)O[C@H]1C(=O)[C@@]2(C)[C@H]([C@H](OC(=O)c3ccccc3)[C@]3(O)C[C@H](OC(=O)[C@H](O)[C@@H](NC(=O)c4ccccc4)c4ccccc4)C(C)=C1C3(C)C)[C@]1(OC(C)=O)CO[C@@H]1C[C@@H]2O [PACLITAXEL]
[2]
  Population Apoptotic (%): 75% and 81% and 77%
  Population Healthy Nuclei (%): 47% and 63% and 72% and 76%
  Population Hoechst High Intensity Objects (%): 0%
  Population Membrane Permeable-Phenotype (%): 6% and 3% and 4%
  Population Mitochondria Different-Phenotype (%): 12% and 10% and 16% and 15%
  Population Mitotic Cells (%): 25% and 18% and 22%
  Population Normal (%): 100% and 99%
  Population Pyknosed Nuclei (%): 11% and 18% and 15% and 13%
  Population Tubulin-Different-Phenotype (%): 33% [middle of 4 runs]
[4]
  Population Apoptotic (%): 72% and 57% and 74% and 78%
  Population Healthy Nuclei (%): 33% and 55% and 66% and 65%
  Population Hoechst High Intensity Objects (%): 2% and 0%
  Population Membrane Permeable-Phenotype (%): 7% and 3%
  Population Mitochondria Different-Phenotype (%): 27% [middle of 4 runs]
  Population Mitotic Cells (%): 27% and 42% and 26% and 21%
  Population Normal (%): 97% and 100% and 99%
  Population Pyknosed Nuclei (%): 26% and 25% and 20%
  Population Tubulin-Different-Phenotype (%): 21% and 19% and 36%
[6]
  Population Apoptotic (%): 77% and 76% and 90% and 93%
  Population Healthy Nuclei (%): 33% and 30% and 56% and 60%
  Population Hoechst High Intensity Objects (%): 0%
  Population Mitochondria Different-Phenotype (%): 38% and 42% and 41%
  Population Normal (%): 100% and 99%
  Population Pyknosed Nuclei (%): 35% and 28% and 32%
  Population Tubulin-Different-Phenotype (%): 33% and 28% and 32% and 41%

## CCN(CC)C/C=C/C(=O)Nc1cc2c(Nc3ccc(F)c(Cl)c3)ncnc2cc1OCC1CC1
[1]
  Population Apoptotic (%): 100% and 80%
  Population Healthy Nuclei (%): 61% and 76%
  Population Hoechst High Intensity Objects (%): 0%
  Population Membrane Permeable-Phenotype (%): 4% and 13%
  Population Mitochondria Different-Phenotype (%): 29% and 21%
  Population Mitotic Cells (%): 0% and 20%
  Population Normal (%): 100%
  Population Pyknosed Nuclei (%): 17% and 16%
  Population Tubulin-Different-Phenotype (%): 58% and 49%
[2]
  Population Apoptotic (%): 80% and 91%
  Population Fragmented Nuclei (%): 27% and 10%
  Population Healthy Nuclei (%): 25% and 48%
  Population Hoechst High Intensity Objects (%): 0% and 1%
  Population Membrane Permeable-Phenotype (%): 45% and 31%
  Population Mitochondria Different-Phenotype (%): 45% and 57%
  Population Mitotic Cells (%): 20% and 8%
  Population Normal (%): 100% and 98%
  Population Pyknosed Nuclei (%): 46% and 40%
  Population Tubulin-Different-Phenotype (%): 90% and 95%
[3]
  Population Apoptotic (%): 88% and 82%
  Population Healthy Nuclei (%): 58% and 73%
  Population Hoechst High Intensity Objects (%): 0%
  Population Membrane Permeable-Phenotype (%): 10% and 15%
  Population Mitochondria Different-Phenotype (%): 44% and 39%
  Population Mitotic Cells (%): 11% and 17%
  Population Normal (%): 100% and 99%
  Population Pyknosed Nuclei (%): 18% and 23%
  Population Tubulin-Different-Phenotype (%): 51% and 48%
[4]
  Population Apoptotic (%): 93%
  Population Healthy Nuclei (%): 11% and 1%
  Population Hoechst High Intensity Objects (%): 1%
  Population Mitotic Cells (%): 6%
  Population Normal (%): 98%
  Population Pyknosed Nuclei (%): 78% and 56%
  Population Tubulin-Different-Phenotype (%): 93% and 100%
  Total Cell Count: 133 and 52
[5]
  Population Apoptotic (%): 84% and 98%
  Population Healthy Nuclei (%): 52% and 71%
  Population Hoechst High Intensity Objects (%): 1% and 0%
  Population Membrane Permeable-Phenotype (%): 10% and 12%
  Population Mitochondria Different-Phenotype (%): 34% and 30%
  Population Normal (%): 98% and 100%
  Population Pyknosed Nuclei (%): 23% and 22%
  Population Tubulin-Different-Phenotype (%): 37% and 42%
[6]
  Population Apoptotic (%): 100% and 98%
  Population Healthy Nuclei (%): 1% and 7%
  Population Hoechst High Intensity Objects (%): 0%
  Population Membrane Permeable-Phenotype (%): 100% and 88%
  Population Mitochondria Different-Phenotype (%): 100% and 88%
  Population Mitotic Cells (%): 0% and 1%
  Population Normal (%): 100% and 99%
  Population Pyknosed Nuclei (%): 46% and 87%
  Population Tubulin-Different-Phenotype (%): 100%
  Total Cell Count: 56 and 120
